Measured values: ChEMBL document CHEMBL1154776, “Probes for narcotic receptor mediated phenomena. 39. Enantiomeric N-substituted benzofuro[2,3-c]pyridin-6-ols: synthesis and topological relationship to oxide-bridged phenylmorphans” (J Med Chem, 2009)

Columns and labels:
Mu-type opioid receptor [1] = molecular target: T1, Mu-type opioid receptor (Homo sapiens, UniProt P35372); assay: biochemical; format: cell-based, CHO
[2] = molecular target: Delta-type opioid receptor (Homo sapiens, UniProt P41143); assay: Displacement of [3H]DADLE from human recombinant delta opioid receptor expressed in CHO cells; format: cell-based
Chain of Delta-type opioid receptor (P41143 whole entry): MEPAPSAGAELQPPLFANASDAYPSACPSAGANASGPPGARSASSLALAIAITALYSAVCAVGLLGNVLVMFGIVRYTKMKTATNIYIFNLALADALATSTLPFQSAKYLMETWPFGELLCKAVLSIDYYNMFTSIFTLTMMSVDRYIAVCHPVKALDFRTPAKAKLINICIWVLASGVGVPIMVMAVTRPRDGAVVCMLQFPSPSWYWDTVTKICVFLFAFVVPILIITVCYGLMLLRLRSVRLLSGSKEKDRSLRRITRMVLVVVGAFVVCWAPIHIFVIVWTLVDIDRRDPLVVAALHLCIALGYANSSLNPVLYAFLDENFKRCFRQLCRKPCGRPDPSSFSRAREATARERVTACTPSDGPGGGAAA
Procedure, shortened: (§1)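 Stably transfected CHO cells (hDOR-CHO for [3H]DADLE, hKOR-CHO for [3H]U69,593) grown in DMEM with 10% FBS and G-418 (0.10-0.2 mg/mL) under 5% CO2 at 37 °C. Monolayers harvested and frozen at −80 °C before membrane use; n=3.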

[3] = molecular target: Kappa-type opioid receptor (Homo sapiens, UniProt P41145); assay: Displacement of [3H]U69593 from human recombinant kappa opioid receptor expressed in CHO cells; format: cell-based
Chain of Kappa-type opioid receptor (P41145 whole entry): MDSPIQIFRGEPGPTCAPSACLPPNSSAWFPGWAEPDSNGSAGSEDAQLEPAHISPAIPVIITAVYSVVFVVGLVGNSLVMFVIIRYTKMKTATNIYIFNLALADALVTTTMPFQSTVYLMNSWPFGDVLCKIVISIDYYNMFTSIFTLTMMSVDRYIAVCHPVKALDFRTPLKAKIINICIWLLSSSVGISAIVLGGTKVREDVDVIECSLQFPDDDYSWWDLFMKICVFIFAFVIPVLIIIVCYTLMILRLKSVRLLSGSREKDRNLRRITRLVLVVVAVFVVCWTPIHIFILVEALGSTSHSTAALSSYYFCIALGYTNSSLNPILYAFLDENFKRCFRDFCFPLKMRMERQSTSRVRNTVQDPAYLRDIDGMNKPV
Procedure, shortened: as §1

Mu-type opioid receptor [4] = molecular target: T1, Mu-type opioid receptor; assay: Agonist activity at human recombinant mu opioid receptor expressed in CHO cells assessed as stimulation of [35S]GTPgammaS binding after 3 hrs by liquid scintillation counting relative to DAMGO; format: functional, cell-based
Procedure, shortened: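 Same [35S]GTPγS membrane assay in hMOR-CHO: 50 pM radioligand, 10 μM GDP, 3 h at 25 °C, GF/B filtration, scintillation counting.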

Mu-type opioid receptor [5] = molecular target: T1, Mu-type opioid receptor; assay: Agonist activity at human recombinant mu opioid receptor expressed in CHO cells assessed as stimulation of [35S]GTPgammaS binding after 3 hrs by liquid scintillation counting; format: functional, cell-based
Procedure, shortened: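 hMOR-CHO membranes (50 μg protein) grown in DMEM/F-12 with 10% FBS and G-418. Incubated 3 h at 25 °C with 50 pM [35S]GTPγS in 50 mM Tris-HCl pH 7.4, 100 mM NaCl, 10 mM MgCl2, 1 mM EDTA, 1 mM DTT, 10 μM GDP and 0.1% BSA. Nonspecific binding defined with 40 μM GTPγS. Bound label separated on GF/B filters and scintillation counted; n=3.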

Mu-type opioid receptor [6] = molecular target: T1, Mu-type opioid receptor; conditions: CHO

T1 sequence (P35372 whole entry): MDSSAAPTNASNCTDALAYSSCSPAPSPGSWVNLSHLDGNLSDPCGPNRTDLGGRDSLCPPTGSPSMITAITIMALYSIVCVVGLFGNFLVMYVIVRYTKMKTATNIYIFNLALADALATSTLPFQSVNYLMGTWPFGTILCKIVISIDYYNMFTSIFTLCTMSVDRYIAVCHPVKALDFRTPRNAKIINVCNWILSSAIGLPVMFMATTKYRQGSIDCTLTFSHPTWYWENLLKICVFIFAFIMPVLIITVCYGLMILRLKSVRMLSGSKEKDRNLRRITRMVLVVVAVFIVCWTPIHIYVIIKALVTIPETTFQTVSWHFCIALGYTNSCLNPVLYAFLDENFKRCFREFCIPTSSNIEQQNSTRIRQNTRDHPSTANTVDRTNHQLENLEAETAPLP

Row | Compound | Ki (Mu-type opioid receptor [1]) | Ki [2] | Ki [3] | Emax (Mu-type opioid receptor [4]) | ED50 (Mu-type opioid receptor [5]) | Ke (Mu-type opioid receptor [6])
1 | CC[C@@]12CCN(C)C[C@@H]1Oc1ccc(O)cc12 | 0.0159 µM | 1.35 µM | 0.45 µM | – | – | –
2 | CC[C@]12CCN(CCc3ccccc3)C[C@H]1Oc1ccc(O)cc12 | 0.2 µM | 2.69 µM | 2.33 µM | 84% | 0.024 µM | –
3 | CC[C@@]12CCNC[C@@H]1Oc1ccc(O)cc12 | 0.048 µM | – | – | – | – | 95 nM
4 | CC[C@@]12CCN(C[C@@H](O)c3ccccc3)C[C@@H]1Oc1ccc(O)cc12 | 0.0093 µM | 0.443 µM | 0.413 µM | – | – | –
5 | CC[C@]12CCNC[C@H]1Oc1ccc(O)cc12 | 3.5 µM | – | – | 97% | 0.15 µM | –
6 | CC[C@]12CCN(C[C@H](O)c3ccccc3)C[C@H]1Oc1ccc(O)cc12 | 1.33 µM | 3.1 µM | 9.5 µM | 36% | – | –
7 | CC[C@]12CCN(C[C@@H](O)c3ccccc3)C[C@H]1Oc1ccc(O)cc12 | 0.6 µM | 2.49 µM | – | 100% | – | –
8 | CC[C@@]12CCN(C[C@H](O)c3ccccc3)C[C@@H]1Oc1ccc(O)cc12 | 0.08 µM | 0.807 µM | 1.09 µM | – | – | –
9 | CC[C@]12CCN(C)C[C@H]1Oc1ccc(O)cc12 | 1.33 µM | 4.27 µM | – | 45% | 0.241 µM | –
